In publication PMC4327868 (Chemical research in toxicology, 2013):

Assays:
Assay type in all cases: cell-based
PC6-3 cells [1] = assay: Extracellular dopamine metabolites; settings: 300 μM
How it was run: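 NGF-differentiated PC6-3 cells were given test compound (0, 10, 25, 50, 100 or 300 μM; 0.6% DMSO) in HEPES-buffered saline, pH 7.4. Extracellular aliquots taken at 0, 1 and 4 h went into 5% perchloric acid and were centrifuged. DOPAL, DOPAC and DOPET were run on isocratic C18 HPLC (0.1% TFA, 6% ACN), read at 202/280 nm, and quantified against standard curves. Mean ± SD, n = 3.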

PC6-3 cells [2] = assay: DA-supplemented dopamine metabolism; settings: 10 μM dieldrin, cells spiked with 100 μM DA 15 min prior, 4 h, vs control
How it was run: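 PC6-3 cells seeded at 6 × 10^4 cells/well, NGF-differentiated (50 ng/mL, 4 days), and given 100 μM DA 15 min before 4 h exposure to test compound (10, 30, 100 or 300 μM) in HEPES-buffered saline. Extracellular DOPAL was measured by capillary C18 HPLC with photodiode-array detection and quantified against a standard curve. Reported as % control; mean ± SEM, n = 3 or 4.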

PC6-3 cells [3] = assay: Cytotoxicity by lactate dehydrogenase; settings: 4 h, even at high concentrations (900 μM)

ClC1=C(Cl)C2(Cl)C3CC4OC4CC3C1(Cl)C2(Cl)Cl (stereo not drawn) [desmethylene dieldrin, 1,8,9,10,11,11-Hexachloro-4,5-epoxy-2,3-7,6-endotricyclo[6.2.1.0^2,7]undec-9-ene]
increase of extracellular DOPAL concentration (PC6-3 cells [1]): 10 fold

ClC1=C(Cl)[C@]2(Cl)[C@@H]3[C@@H]4C[C@@H]([C@H]5O[C@@H]45)[C@@H]3[C@@]1(Cl)C2(Cl)Cl [dieldrin]
increase in extracellular DOPAL levels (PC6-3 cells [2]): ~200%

ClC1=C(Cl)C2(Cl)C3C4CC(C5OC45)C3C1(Cl)C2(Cl)Cl (stereo not drawn) [endrin]
cytotoxicity (LDH release) (PC6-3 cells [3]): no cytotoxicity
